The values that follow come from PubChem BioAssay.

Active and inactive are the calls of the source.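 The calls were made as follows, unless noted: active = NADPH fluorescence slope more negative than the mean of all samples by about 3 SD, 99.7% confidence; inactive = the rest.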

The nature of experiment [1]: inhibitors of TNFa-induced NFkB p65 translocation, primary screen, imaging, HUVEC, MLSMR starter and 10KST1 sets (AID 438;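 active = inhibition above 20% together with a positive visual image hit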;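 also: compound added about 3h40 before a 20 min TNFalpha stimulation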;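 as to inhibition: signal is the nuclear over cytoplasmic p65 intensity ratio per well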). The note with it: HUVEC TNFa-induced p65 nuclear translocation; cell count: measured here: nuclei count (cytotoxicity indicator), at 2.08 µM; inhibition: at 2 µM, stronger effect = higher value, 0% TNFa-plus-vehicle, 100% no-TNFa wells.
Experiment [2] is described as follows: reduction of polyQ htt aggregates in cells – imaging, exon1htt(103Q)mCFP cells, high-content imaging, primary screen (AID 483;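 active = visual image review flags a hit and inhibition of aggregation exceeds 20%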;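 also: compound exposure lasted 3 days before fixation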;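 as to nuclei count: percent of the per-plate median nuclei count of sample wells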). The following applies: exon1htt(103Q)mCFP cell line, aggregate imaging, at 2 µM; inhibition of aggregation: stronger effect = higher value; nuclei count: measured here: cell count, toxicity.
The nature of experiment [3]: endothelial E-selectin expression blockers – imaging, HUVEC, immunofluorescence, MLSMR starter and 10KST1 sets, primary screen (AID 487;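 active = visually confirmed hit in the image check and inhibition above 20%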;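 as to inhibition: signal is fraction of cell area covered by stained E-selectin grains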;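 as to nuclei count: 100% = median nuclei count of all wells on the same plate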). The following applies: HUVEC TNFalpha-induced E-selectin immunofluorescence imaging, at 2 µM; inhibition: stronger effect = higher value; nuclei count: measured here: cell number, toxicity.
Experiment [4] concerns the target Voltage-gated potassium channel subunit beta-2 (Rattus norvegicus) (UniProt P62483). Description: inhibitors of rat Kvbeta2 reductase activity – biochemical, NADPH fluorescence, primary screen (AID 622;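 active = fluorescence slope higher than the sample average by over 3 SD, cut at about -0.22 in these data, passing the limit was not always enough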;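 also: slope of raw intensity against log time taken from 70 to 1610 s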). The following applies: recombinant KvBeta, 4-cyanobenzaldehyde reduction, at 10 µM, stronger effect = higher value.
Experiment [5] has the same target. Briefly: enhancers of rat Kvbeta2 NADPH turnover – biochemical, NADPH fluorescence, primary screen (AID 623).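 Also: fluorescence intensity change per second fitted from 20 to 320 s.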 The following applies: Recombinant KvBeta, NADPH fluorescence decrease slope, 10 min; at 10 µM; stronger effect = lower value.
Experiment [6] has as its target Muscarinic acetylcholine receptor M4 (Homo sapiens) (UniProt P08173). Description: M4-linked GIRK flux change, two-sided – cell-based, HEK293 M4/GIRK, thallium flux, BTC-AM, M4 allosteric agonist project, primary screen (AID 625;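 active = fluorescence slope after compound addition differing from the mean of all tested samples at 99.7% confidence, mostly higher but some lower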;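 also: thallium influx through GIRK channels coupled to M4 in HEK293 cells with BTC-AM dye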). The following applies: at 10 µM, actives lie on both sides. The method, boiled down: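 Material – HEK293 cells with M4 receptor and GIRK channels · Buffer or medium – pH 7.3 thallium assay buffer · Doses – one dose, 10 µM final · Timing – cells overnight at 37 °C, BTC-AM loading 1 h, reads 2 min total · Measured by – kinetic fluorescence with BTC-AM dye · Controls – carbachol and DMSO controls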

Experiment [7] can be described thus: blockers of RIG-like receptor reporter activation – cell-based, Sendai virus stimulus, luciferase, 10K MLSCN set, TLR/RLR signaling modifier project, primary screen (AID 602276;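 active = inhibition at or above 50% at 10 µM; inactive = inhibition below 50%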;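 also: firefly luciferase from ISG56 promoter only with Renilla not read in this screen; 0% = Sendai virus plus DMSO and 100% = medium plus DMSO without virus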). The note with it: HEK293 RL24 IRF3 luciferase reporter, at 10 µM, stronger effect = higher value.
A short description of experiment [8]: TLR3 IRF3 reporter activation blockers – cell-based, poly I:C stimulus, luciferase, 10K MLSCN set, primary screen (AID 602277;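 active = inhibition of the reporter signal at or above 50%; inactive = inhibition below 50%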). The note with it: HEK293-TLR3 RL24 IRF3 luciferase reporter, at 10 µM, stronger effect = higher value.

Chain of Muscarinic acetylcholine receptor M4 (Homo sapiens) (P08173 whole entry, looked up): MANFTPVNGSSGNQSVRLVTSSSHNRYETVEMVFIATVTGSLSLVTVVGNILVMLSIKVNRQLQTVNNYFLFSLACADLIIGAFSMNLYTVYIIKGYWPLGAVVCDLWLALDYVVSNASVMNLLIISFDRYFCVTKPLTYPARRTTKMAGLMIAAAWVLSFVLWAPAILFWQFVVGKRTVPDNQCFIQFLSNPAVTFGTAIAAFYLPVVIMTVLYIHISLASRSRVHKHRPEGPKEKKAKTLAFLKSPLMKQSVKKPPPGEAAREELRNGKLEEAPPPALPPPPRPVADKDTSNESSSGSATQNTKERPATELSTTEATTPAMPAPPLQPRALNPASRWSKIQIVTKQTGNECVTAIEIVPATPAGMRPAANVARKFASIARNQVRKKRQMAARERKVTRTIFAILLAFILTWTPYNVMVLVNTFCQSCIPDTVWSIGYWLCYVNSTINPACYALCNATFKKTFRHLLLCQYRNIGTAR
Chain of Voltage-gated potassium channel subunit beta-2 (Rattus norvegicus) (P62483 whole entry, looked up): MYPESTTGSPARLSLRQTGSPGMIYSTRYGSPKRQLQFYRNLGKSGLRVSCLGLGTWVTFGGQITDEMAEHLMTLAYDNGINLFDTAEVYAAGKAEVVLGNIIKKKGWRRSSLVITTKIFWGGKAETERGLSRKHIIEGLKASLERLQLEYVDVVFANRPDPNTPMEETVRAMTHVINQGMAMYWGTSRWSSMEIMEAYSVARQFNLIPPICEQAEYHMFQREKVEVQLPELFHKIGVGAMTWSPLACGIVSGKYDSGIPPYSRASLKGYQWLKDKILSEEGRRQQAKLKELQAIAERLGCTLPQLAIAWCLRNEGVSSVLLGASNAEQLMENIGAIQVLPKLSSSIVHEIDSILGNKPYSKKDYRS

In the case of `CCOc1ccc(CCNC(=O)CCc2nc(-c3ccc(OC)cc3)no2)cc1OCC`, in experiment [1], the cell count amounted to 322. In addition, the inhibition in experiment [1] was -3.5% (inactive); in experiment [3] it was -64.9% (inactive); in experiment [7], 12.2% (inactive); in experiment [8], 12.3% (inactive). Moreover, the inhibition of aggregation in experiment [2] is 1.2% (inactive). For the same compound, the nuclei count was determined as 87.7% in experiment [2] and 146% in experiment [3]. Besides, the figures for the fluorescence slope in experiment [4] and in experiment [6] were -0.529 (inactive) and 0.00633 (inactive), respectively. Also, the NADPH fluorescence slope in experiment [5] is 3.2e-05 (inactive).

`CCCCn1c(CN2CCN(CCO)CC2)nc2ccccc21`: the cell count in experiment [1] worked out at 611. For the same compound, the inhibition in experiment [1] is 6.2% (inactive); in experiment [3] it was 44.3% (inactive); in experiment [7] it was 2.03% (inactive); in experiment [8] it was 19.1% (inactive). Moreover, in experiment [2], the inhibition of aggregation is -17.9% (inactive). Also, the nuclei count worked out at 112% in experiment [2] and 84.5% in experiment [3]. The fluorescence slope in experiment [4] was -0.468 (inactive); in experiment [6], 0.00452 (inactive). In addition, in experiment [5], the NADPH fluorescence slope is -0.000309 (inactive).

With `COc1ccccc1OCc1ccc(C(=O)OCC2CCCO2)o1` (centres undefined), in experiment [1], the cell count was 640. Also, the inhibition in experiment [1] is -5% (inactive); in experiment [3] it was 0.1% (inactive); in experiment [7], -10.8% (inactive); in experiment [8] it was -24.7% (inactive). For the same compound, the inhibition of aggregation in experiment [2] is -10.7% (inactive). Moreover, the nuclei count is 73.2% in experiment [2] and 113% in experiment [3]. Also, the values for the fluorescence slope in experiment [4] and in experiment [6] were -0.503 (inactive) and 0.00535 (inactive), respectively. In addition, the NADPH fluorescence slope in experiment [5] was -0.000334 (inactive).

As to `COc1ccccc1-c1cn[nH]c(=S)n1`, the cell count in experiment [1] was 428. The inhibition in experiment [1] was 1.6% (inactive); in experiment [3] it was -41.2% (inactive); in experiment [7], -32.7% (inactive); in experiment [8], -25.8% (inactive). Also, the inhibition of aggregation in experiment [2] was 4.2% (inactive). Further, the nuclei count was found to be 93% in experiment [2] and 101% in experiment [3]. In addition, the fluorescence slope is -0.576 (inactive) in experiment [4] and 0.00535 (inactive) in experiment [6]. Further, the NADPH fluorescence slope in experiment [5] was 2.7e-05 (inactive).

For the compound `Cc1csc(NC(=O)c2cccc(S(=O)(=O)N3CCCCC3)c2)n1`, the cell count in experiment [1] is 352. Moreover, the inhibition was 7.4% (inactive) in experiment [1], -30.5% (inactive) in experiment [3], -5.34% (inactive) in experiment [7] and 16.9% (inactive) in experiment [8]. The inhibition of aggregation in experiment [2] is -9.9% (inactive). Moreover, the nuclei count was 96.8% in experiment [2] and 109% in experiment [3]. Further, the fluorescence slope is -0.587 (inactive) in experiment [4] and 0.00964 (inactive) in experiment [6]. Also, in experiment [5], the NADPH fluorescence slope was -3e-05 (inactive).

Take `O=C(CN1CCN(c2ncc(C(F)(F)F)cc2Cl)CC1)Nc1ccc2c(c1)OCO2`: the cell count in experiment [1] is 407. Also, the inhibition in experiment [1] was -5.7% (inactive); in experiment [3], -11.6% (inactive); in experiment [7], 7.72% (inactive); in experiment [8], 11.6% (inactive). Also, the inhibition of aggregation in experiment [2] is 4.8% (inactive). Moreover, the nuclei count worked out at 106% in experiment [2] and 104% in experiment [3]. For the same compound, the fluorescence slope in experiment [4] was -0.559 (inactive); in experiment [6], 0.00584 (inactive). Moreover, the NADPH fluorescence slope in experiment [5] was -4.3e-05 (inactive).

On to `Brc1ccc2[nH]ncc2c1`, for which the cell count in experiment [1] amounted to 364. Further, the inhibition in experiment [1] was 4.4% (inactive); in experiment [3], 13.4% (inactive); in experiment [7] it was 15.5% (inactive); in experiment [8], 22.5% (inactive). In addition, the inhibition of aggregation in experiment [2] is 8.2% (inactive). Moreover, the nuclei count in experiment [2] was determined as 91.4%; in experiment [3], 77%. Also, the fluorescence slope is -0.477 (inactive) in experiment [4] and 0.00572 (inactive) in experiment [6]. In addition, the NADPH fluorescence slope in experiment [5] was -3.1e-06 (inactive).

In the case of `COc1cc(-c2c(C#N)c(N)nc3c2CCCC3)cc(OC)c1OC`, the cell count in experiment [1] is 620. Moreover, the inhibition in experiment [1] was -8.6% (inactive); in experiment [3] it was -110% (inactive); in experiment [7], 20% (inactive); in experiment [8], 26.4% (inactive). In experiment [2], the inhibition of aggregation is 0.1% (inactive). In addition, the nuclei count in experiment [2] worked out at 101%; in experiment [3], 121%. For the same compound, the fluorescence slope in experiment [4] is -0.534 (inactive); in experiment [6], 0.0058 (inactive). Moreover, the NADPH fluorescence slope in experiment [5] was -6.8e-05 (inactive).

With `CCc1cccc2c(=O)c(C(=O)NCCN3CCOCC3)c[nH]c12`, the cell count in experiment [1] is 584. Moreover, the inhibition is 8.2% (inactive) in experiment [1], 27.3% (inactive) in experiment [3], 1.65% (inactive) in experiment [7] and 18.5% (inactive) in experiment [8]. Besides, in experiment [2], the inhibition of aggregation was -3.6% (inactive). Further, the nuclei count in experiment [2] is 110%; in experiment [3] it was 91.2%. Moreover, the values for the fluorescence slope in experiment [4] and in experiment [6] were -0.558 (inactive) and 0.00469 (inactive), respectively. For the same compound, the NADPH fluorescence slope in experiment [5] is -5.3e-05 (inactive).

On to `CC(C)C1N=C2c3ccccc3N=C(SCC(=O)NCCc3ccc(S(N)(=O)=O)cc3)N2C1=O` (centres undefined), for which the cell count in experiment [1] worked out at 566. Further, the inhibition was -3.4% (inactive) in experiment [1], -121% (inactive) in experiment [3], 22% (inactive) in experiment [7] and 22% (inactive) in experiment [8]. The inhibition of aggregation in experiment [2] is 7.3% (inactive). Further, the nuclei count worked out at 60.1% in experiment [2] and 110% in experiment [3]. Further, the fluorescence slope in experiment [4] was -0.598 (inactive); in experiment [6], 0.00596 (inactive). In addition, in experiment [5], the NADPH fluorescence slope was -3.3e-05 (inactive).

Consider `COc1cccc(N2CCN(c3c4c(nc5ncnn35)CCC4)CC2)c1`, for which the cell count in experiment [1] is 468. Besides, the inhibition in experiment [1] is 17.4% (inactive); in experiment [3], 2.7% (inactive); in experiment [7] it was 0.933% (inactive); in experiment [8], -39.1% (inactive). Also, in experiment [2], the inhibition of aggregation is -4.1% (inactive). In addition, the nuclei count in experiment [2] worked out at 102%; in experiment [3], 109%. Besides, the fluorescence slope in experiment [4] was -0.558 (inactive); in experiment [6], 0.00591 (inactive). Further, the NADPH fluorescence slope in experiment [5] is -5.9e-05 (inactive).

Turning to `COc1cc(NC(=O)c2cc(OC)c(OC)c(OC)c2)c(OC)cc1NC(=O)CN1CCCCC1`, in experiment [1], the cell count was 700. Also, the inhibition in experiment [1] is -11.1% (inactive); in experiment [3], -14.6% (inactive); in experiment [7], 3.03% (inactive); in experiment [8], -8.31% (inactive). In addition, the inhibition of aggregation in experiment [2] is 12.2% (inactive). Besides, the nuclei count in experiment [2] and in experiment [3] was 115% throughout. Moreover, the figures for the fluorescence slope in experiment [4] and in experiment [6] were -0.309 (inactive) and 0.00436 (inactive), respectively. In addition, the NADPH fluorescence slope in experiment [5] was -3.3e-05 (inactive).

Regarding `COc1ccc(-c2[nH]nc3c2C(c2ccccc2OC(=O)N2CCOCC2)C(C#N)=C(N)O3)cc1` (centres undefined), the cell count in experiment [1] came to 663. Besides, the inhibition in experiment [1] was -15.1% (inactive); in experiment [3], -15.6% (inactive); in experiment [7], 25.8% (inactive); in experiment [8], 19% (inactive). Further, the inhibition of aggregation in experiment [2] is -9.9% (inactive). Also, the nuclei count in experiment [2] and in experiment [3] was 104% in each case. The fluorescence slope was -0.574 (inactive) in experiment [4] and 0.00609 (inactive) in experiment [6]. Besides, in experiment [5], the NADPH fluorescence slope is -3.5e-05 (inactive).

As to `CNC(=O)CN(c1cc(C)ccc1OC)S(=O)(=O)c1ccc(C)cc1`, in experiment [1], the cell count worked out at 317. In addition, the inhibition in experiment [1] was 5% (inactive); in experiment [3] it was 6.9% (inactive); in experiment [7], 5.72% (inactive); in experiment [8], 6.94% (inactive). Besides, in experiment [2], the inhibition of aggregation is -22% (inactive). For the same compound, the nuclei count in experiment [2] came to 107%; in experiment [3] it was 105%. Moreover, the fluorescence slope in experiment [4] was -0.563 (inactive); in experiment [6] it was 0.00434 (inactive). Moreover, the NADPH fluorescence slope in experiment [5] was -1.4e-05 (inactive).
